Data: ChEMBL document CHEMBL1129280, “3-Benzisothiazolylpiperazine derivatives as potential atypical antipsychotic agents” (J Med Chem, 1996)

Key:
Rattus norvegicus [1] = assay: Dose (administered orally) inhibiting spontaneous locomotor behavior in rats; assay type: functional; settings: po
Summary of the method: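 At the start of the 12 h dark cycle, rats were dosed orally with vehicle or compound and placed at once in unfamiliar activity chambers. Horizontal locomotion recorded over 4 h.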

Rattus norvegicus [2] = assay: Dose inducing catalepsy in rats after oral administration; assay type: functional
Summary of the method: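 Oral dose of compound or vehicle; rats tested 120 and 180 min later with forepaws on a horizontal bar (9 mm diameter, 10 cm high). Latency to climb down recorded, 90 s maximum, score averaged over two trials; 20 s mean immobility was the catalepsy criterion. ED20s dose extrapolated by linear regression.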

[3] = target: T1, Adrenergic receptor alpha-1 (Rattus norvegicus, UniProt P15823+P23944+P43140); assay: Displacement of [3H]prazosin from rat brain Alpha-1 adrenergic receptor
T1 sequence (P15823 whole entry): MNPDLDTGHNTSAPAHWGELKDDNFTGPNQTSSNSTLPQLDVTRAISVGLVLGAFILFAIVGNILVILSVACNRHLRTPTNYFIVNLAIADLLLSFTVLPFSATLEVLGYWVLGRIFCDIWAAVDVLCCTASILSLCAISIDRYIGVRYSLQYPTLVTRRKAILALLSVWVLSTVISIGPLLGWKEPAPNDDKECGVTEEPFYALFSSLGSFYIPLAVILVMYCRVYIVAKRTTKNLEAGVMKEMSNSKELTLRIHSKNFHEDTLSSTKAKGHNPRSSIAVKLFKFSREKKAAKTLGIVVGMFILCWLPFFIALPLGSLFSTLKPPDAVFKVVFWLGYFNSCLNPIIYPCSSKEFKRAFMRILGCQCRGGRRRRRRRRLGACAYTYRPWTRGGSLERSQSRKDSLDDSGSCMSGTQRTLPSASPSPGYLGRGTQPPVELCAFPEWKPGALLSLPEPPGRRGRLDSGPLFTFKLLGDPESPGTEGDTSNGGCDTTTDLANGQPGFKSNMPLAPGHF
T1 sequence (P23944 whole entry): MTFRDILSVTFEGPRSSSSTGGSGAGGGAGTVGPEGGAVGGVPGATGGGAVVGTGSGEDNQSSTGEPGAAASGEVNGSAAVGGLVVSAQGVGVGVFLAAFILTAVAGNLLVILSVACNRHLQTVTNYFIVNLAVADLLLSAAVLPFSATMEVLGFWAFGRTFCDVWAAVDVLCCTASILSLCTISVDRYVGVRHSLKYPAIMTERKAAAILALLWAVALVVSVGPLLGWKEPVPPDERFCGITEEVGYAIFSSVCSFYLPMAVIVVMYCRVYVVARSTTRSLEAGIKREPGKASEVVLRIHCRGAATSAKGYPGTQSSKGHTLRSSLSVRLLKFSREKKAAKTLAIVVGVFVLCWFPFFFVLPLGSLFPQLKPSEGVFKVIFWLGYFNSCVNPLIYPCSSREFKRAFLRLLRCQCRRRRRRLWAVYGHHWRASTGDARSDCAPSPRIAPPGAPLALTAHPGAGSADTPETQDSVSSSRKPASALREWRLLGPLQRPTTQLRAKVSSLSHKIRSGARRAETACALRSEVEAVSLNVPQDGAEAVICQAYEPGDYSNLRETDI
T1 sequence (P43140 whole entry): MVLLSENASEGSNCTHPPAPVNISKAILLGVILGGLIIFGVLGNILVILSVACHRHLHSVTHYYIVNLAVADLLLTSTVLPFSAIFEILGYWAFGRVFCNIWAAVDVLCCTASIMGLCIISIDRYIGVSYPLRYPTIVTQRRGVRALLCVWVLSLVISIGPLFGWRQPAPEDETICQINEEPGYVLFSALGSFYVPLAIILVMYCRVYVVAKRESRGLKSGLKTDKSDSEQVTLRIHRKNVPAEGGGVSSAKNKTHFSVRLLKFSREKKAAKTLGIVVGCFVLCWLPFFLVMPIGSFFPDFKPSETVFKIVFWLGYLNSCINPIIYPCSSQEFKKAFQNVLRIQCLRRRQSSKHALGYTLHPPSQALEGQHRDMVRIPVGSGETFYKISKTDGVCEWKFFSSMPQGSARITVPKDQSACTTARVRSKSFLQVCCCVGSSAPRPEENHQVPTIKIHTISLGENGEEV

Rattus norvegicus [4] = assay: Dose (administered orally) inhibiting apomorphine-induced stereotypy in rats; assay type: functional; settings: po
Summary of the method: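 Rats dosed orally with vehicle or compound and observed in clear cages; apomorphine HCl 0.75 mg/kg sc given 3 h later. Stereotypy rated blind on a 0–4 scale starting 10 min after apomorphine, every 10 min, five ratings in all.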

Rattus norvegicus [5] = assay: Dose (administered orally) inhibiting amphetamine-induced locomotor behavior in rats; assay type: functional; settings: po
[6] = target: T1, Adrenergic receptor alpha-1; assay: Displacement of [3H]prazosin from Alpha-1 adrenergic receptor in rat brain; assay type: tissue-based
Rattus norvegicus [7] = assay: Dose inhibiting conditioned avoidance response in rats after oral administration; assay type: functional
Summary of the method: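 Each test day, 30 predrug avoidance trials in the morning; in the afternoon, oral compound or vehicle, then 30 more trials starting 120 min later. Predrug and postdrug avoidances compared by repeated-measures ANOVA with Newman-Keuls test; ID50 from linear regression of dose-response data.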

| SMILES | ED50 (Rattus norvegicus [1]) | ED50 (Rattus norvegicus [2]) | Log Ki [3] | ED50 (Rattus norvegicus [4]) | ED50 (Rattus norvegicus [5]) | Ki [6] | ED50 (Rattus norvegicus [7]) |
| --- | --- | --- | --- | --- | --- | --- | --- |
| Oc1nc2ccc(CCN3CCN(c4nsc5ccccc45)CC3)cc2s1 | 2.7 mg/kg | > 56 mg/kg | -8.63 | 23.8 mg/kg | 2.7 mg/kg | 2.3 nM | 12.3 mg/kg |
| CCN1C(=O)Cc2cc(CCN3CCN(c4nsc5ccccc45)CC3)ccc21 | 2.1 mg/kg | 10 mg/kg | -8.35 | 4.7 mg/kg | 1.1 mg/kg | 4.5 nM | 1.8 mg/kg |
| O=C1Cc2cc(CCN3CCN(c4nsc5ccccc45)CC3)c(F)cc2N1 | 3.1 mg/kg | 17.8 mg/kg | -8.19 | 9.1 mg/kg | 1 mg/kg | 6.5 nM | 9 mg/kg |
| Oc1nc2ccc(CCN3CCN(c4nsc5ccccc45)CC3)cc2o1 | 9.8 mg/kg | > 32 mg/kg | -8.38 | 21.6 mg/kg | 4.2 mg/kg | 4.2 nM | 17.8 mg/kg |
| O=C1Nc2ccc(CCN3CCN(c4nsc5ccccc45)CC3)cc2C12CCCC2 |  | 32 mg/kg | -8.29 | 9 mg/kg | 5.8 mg/kg | 5.1 nM |  |
| O=C1Cc2cc(CCN3CCN(c4nsc5ccccc45)CC3)ccc2N1 | 8.5 mg/kg | 18.8 mg/kg | -8.52 | 8.4 mg/kg | 1.4 mg/kg | 3 nM | 6.7 mg/kg |
| CC1(C)C(=O)Nc2ccc(CCN3CCN(c4nsc5ccccc45)CC3)cc21 | 10.7 mg/kg | 17.8 mg/kg | -8.68 | 10 mg/kg | 2.3 mg/kg | 2.1 nM | 2.6 mg/kg |
| CN1CCN(C2=Nc3cc(Cl)ccc3Nc3ccccc32)CC1 [CLOZAPINE] | 8.18 mg/kg | > 32 mg/kg |  | > 32 mg/kg | 12.8 mg/kg |  | > 17.8 mg/kg |
| O=C(CCCN1CCC(O)(c2ccc(Cl)cc2)CC1)c1ccc(F)cc1 [HALOPERIDOL] | 0.68 mg/kg | 0.79 mg/kg |  | 0.25 mg/kg | 0.14 mg/kg |  | 0.93 mg/kg |
| Cc1nc2n(c(=O)c1CCN1CCC(c3noc4cc(F)ccc34)CC1)CCCC2 [RISPERIDONE] | 1.2 mg/kg | 5.7 mg/kg |  | 1.8 mg/kg | 0.44 mg/kg |  | 1.6 mg/kg |
| O=C1CC2(CCCC2)CC(=O)N1CCCCN1CCN(c2nsc3ccccc23)CC1 [TIOSPIRONE] | 15.5 mg/kg | 20.1 mg/kg | -8.83 | 18.8 mg/kg | 4.8 mg/kg | 1.5 nM | 11.7 mg/kg |
| O=C1Cc2cc(CCN3CCN(c4nsc5ccccc45)CC3)c(Cl)cc2N1 [ZIPRASIDONE] | 8.9 mg/kg | 12.1 mg/kg | -7.98 | 2.4 mg/kg | 1.5 mg/kg | 11 nM | 2.6 mg/kg |
